# Only some compounds are listed: those with a hit (about 2% of all), similar ones and a draw of the others.
# MC4R ag barr = MC4R agonists recruiting beta-arrestin, primary screen, cell-based, luminescence, agonist arm of biased-ligand search; Melanocortin receptor 4 (Homo sapiens), P32245; U2OS MC4R beta-arrestin complementation; percent of melanotan II response, DMSO zero; activation, % at 8.9 µM; actives 0.98% (n = 360,000); AID 540308, 2011;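 active = activation above a per-plate cutoff, the mean activation of sample wells on that plate plus 3 SD, cut at about 8% in these data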
# Target sequence (P32245 whole entry, looked up): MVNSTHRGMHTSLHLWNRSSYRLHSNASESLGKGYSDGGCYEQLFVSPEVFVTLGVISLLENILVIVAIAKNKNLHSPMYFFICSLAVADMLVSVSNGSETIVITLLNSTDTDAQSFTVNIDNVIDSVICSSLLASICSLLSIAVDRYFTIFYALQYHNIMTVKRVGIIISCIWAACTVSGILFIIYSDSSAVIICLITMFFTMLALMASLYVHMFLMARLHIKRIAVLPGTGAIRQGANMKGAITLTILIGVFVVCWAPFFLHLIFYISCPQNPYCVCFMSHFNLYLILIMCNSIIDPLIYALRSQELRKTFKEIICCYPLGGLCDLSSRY
# XBP1 UPR activ = activators of adaptive XBP1 UPR arm, primary screen, cell-based, CHO-XBP1 luciferase reporter, luminescence, uHTS; IRE1-XBP1 UPR activation; percent of tunicamycin response, DMSO as zero; activation, % at 20 µM; actives 0.33% (n = 330,000);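 active = versus positive control, 20 µM dose yields 30% or more activation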;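 note: 100% = tunicamycin at 10 µg/mL and 0% = DMSO only wells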
#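 Assay system: CHO-XBP1 luciferase reporter cells; Schedule: 6 h treatment, 37 °C; Detection: glow luminescence from Steady-Glo reagent; Benchmarks: high control tunicamycin 10 µg/mL final, low control DMSO vehicle only.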
# A1 inh = caspase 3/7 activation in MEF A1-2A-BIM cells, primary screen, A1 inhibitor project, cell-based, luminescence, HTS | Caspase-Glo 3/7 luminescence, 3 h; percent of clofoctol response, vehicle zero | caspase activation, % (no concentration beside the values) | actives 0.066% (n = 330,000) | AID 2462, 2010;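 active = over half of replicate activation scores above 10%, or exactly half above 10 with the replicate mean above 10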
# MC4R antagonist = MC4R antagonists of cAMP signaling, primary screen, cell-based, TR-FRET, antagonist arm of biased-ligand search | Melanocortin receptor 4 (Homo sapiens), P32245 | MC4R-expressing cells, MTII-stimulated cAMP, LANCE TR-FRET | inhibition, % at 6.5 µM | actives 0.48% (n = 360,000) | AID 540295, 2011;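 active = inhibition above its plate's cutoff, the mean of tested wells on that plate plus 3 SD, cut at about 29% in these data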;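 note: 0% = Melanotan II alone and 100% = Melanotan II plus saturating MCL0020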
#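 System: U2OS cells stably expressing human melanocortin 4 receptor (MC4R). Reagent: Melanotan II challenge after compound preincubation. Doses: 6.5 µM. Times: 30-min compound, 1-h challenge, 1-h detection, room temperature. Measured by: TR-FRET with Eu-cAMP and labeled anti-cAMP, 671 nm. Replicates: singlicate.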
# CHOP UPR activ = activators of apoptotic CHOP UPR arm, primary screen, cell-based, CHO-CHOP luciferase reporter, luminescence, uHTS. UPR activation; percent of tunicamycin response over DMSO baseline. activation, % at 10 µM. actives 0.34% (n = 330,000);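 active = at 10 µM dose, activation of 40% or more, normalized to positive control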;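 note: 100% = tunicamycin at 10 µg/mL and 0% = DMSO alone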
#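 Test system: CHO-CHOP cells, stable luciferase reporter of PERK-eIF2a-CHOP signalling | Quantity: 500 CHO-CHOP cells per well | Buffer or medium: F12 plus 10% serum | Compound dosing: 10 µM single point, 0.5% DMSO | Schedule: 6 h compound treatment, 37 °C | Signal: Luciferase luminescence | Control set: Tunicamycin high control, DMSO low control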
# UPR CHOP confirm = activators of apoptotic CHOP UPR arm, confirmation, cell-based, CHO-CHOP luciferase reporter, single concentration; shares compounds with CHOP UPR activ; actives 64% (n = 1,000); activation, % at 10 µM; CHO-CHOP cells, CHOP-luciferase reporter luminescence; percent of tunicamycin response, DMSO as zero; in the data active = activation above about 33%;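 note: 0% = DMSO wells and 100% = tunicamycin 10 µg/mL wells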
# * marks the source's active call; other numbers are inactive results; u = inconclusive; x = no result shown.
SMILES,MC4R ag barr,XBP1 UPR activ,A1 inh,MC4R antagonist,CHOP UPR activ,UPR CHOP confirm
O=S1(=O)Nc2c(ccc3cccnc23)-c2ccccc21,-1.6,1.4,-1.4,5.9,345.8*,425.2*
Cc1ccc(-n2nc3c(N4CCC(C(=O)NCCc5ccco5)CC4)nnc(C)c3c2C)cc1,-0.9,20.0,-0.3,-0.2,0.9,x
CCOC(=O)c1c(-c2ccc(-c3ccccc3)cc2)csc1NC(=O)CNCCN(C)C,0.8,9.7,0.1,0.4,42.4*,119.3*
O=C(c1ccc(CNS(=O)(=O)c2ccc(F)cc2)cc1)N1CCCCCC1,-0.1,x,x,0.5,x,x
Cc1ccc(Sc2nc(-c3ccccc3)nnc2C(F)(F)F)cc1,-0.9,-10.1,x,5.2,40.3*,119.6*
Cc1cc(SCC(=O)N/N=C/c2ccc(O)c(O)c2)c(C)cc1Br,-0.7,22.6,0.5,11.4,57.4*,19.8
C/C(=N\Nc1ccccn1)c1ccc2c(c1)OCO2,-2.5,-2.1,-0.8,0.7,2.6,x
COc1ccc(C(=O)Cn2c(C)nc([N+](=O)[O-])c2Br)cc1,0.3,-1.6,0.2,-3.4,3.9,x
COc1cc2c(cc1OC)C(c1ccc3c(c1)Cc1ccccc1-3)OC(=O)C2 (centres undefined),-0.7,x,x,-6.1,x,x
CCn1c(-c2nn(-c3ccc(C)cc3)ccc2=O)n[nH]c1=S,-3.5,0.9,-0.3,6.6,0.7,x
Cc1ccc(S(=O)(=O)N2[C@H](c3cccc(Cl)c3)CC(=O)[C@@H]3CN(S(=O)(=O)c4ccccc4C)[C@H](c4ccc(Cl)cc4)C[C@@H]32)cc1,0.0,x,x,0.8,x,x
CC1NC(=O)c2cc3ccccc3cc2-n2c1nc1ccccc1c2=O (centres undefined),0.4,x,x,3.0,x,x
CCN(CC)C(=O)C1=C(C)N(Cc2ccc(F)cc2)C(=O)C(CC(=O)NCC2CCCCC2)C1 (centres undefined),-2.2,x,x,1.8,x,x
Cc1ccc(C(=O)c2c(C)oc3c2C(=O)C(=O)c2ccccc2-3)cc1,1.9,-7.0,-0.1,-6.5,64.5*,0.3
C/C(=N/NC(=O)c1ccc(C(C)(C)C)cc1)c1ccccn1,-2.5,-0.5,-3.7,15.1,556.4*,372.0*
O=C(C#Cc1ccccc1)c1cccc([N+](=O)[O-])c1,-2.9,-6.4,1.4,1.6,292.6*,197.2*
CCN(CC)S(=O)(=O)c1ccc(N2CCOCC2)c(NC(=O)c2nn(C(C)C)c(=O)c3ccccc23)c1,-2.6,x,x,-48.3,x,x
O=C(CCN1C(=O)/C(=C\c2ccccc2F)SC1=S)N1CCCCC1,-2.8,-5.7,-0.2,9.2,43.5*,37.3*
O=C(N/N=C/c1ccc(O)c(O)c1)c1cc(-c2ccccc2)nc2ccccc12,-1.6,33.6*,0.3,4.2,98.6*,25.2
O=C1c2cccc3c([N+](=O)[O-])ccc(c23)C(=O)N1CCc1ccccn1,0.4,8.8,-0.3,5.9,57.7*,23.7
O=c1nc(Nc2cccc(Cl)c2)oc2cc(Cl)oc(=O)c12,-2.8,-1.6,-6.8,-0.8,40.9*,73.4*
CCOC(=O)c1oc2ccccc2c1NC(=O)COc1cccc(OC)c1,2.6,-0.3,-0.8,14.8,2.1,x
Cc1ccccc1-c1csc(C(O)c2ccc(F)c(F)c2)n1 (centres undefined),3.7,x,x,7.6,x,x
CC(=O)N/C(=N\c1nc(C)cc(C)n1)Nc1ccc(Cl)cc1Cl,-1.3,-3.4,0.5,7.5,48.8*,0.3
Cc1ccccc1-c1cc2nc(NCc3ccccc3F)n(C)c(=O)c2s1,6.1,x,x,1.0,x,x
SMILES,MC4R ag barr,XBP1 UPR activ,A1 inh,MC4R antagonist,CHOP UPR activ,UPR CHOP confirm
Cc1cc(SCC(=O)N/N=C/c2ccc(O)c(O)c2)nc2ccccc12,0.3,58.6*,-0.7,0.6,107.6*,42.0*
Oc1ccc(CN2CCc3ccccc3C2)c2cccnc12,1.0,12.3,1.3,7.4,103.5*,102.1*
COc1ccccc1-c1nnc(Nc2nc3c(OC)cccc3s2)o1,-0.5,15.3,-10.1,-13.5,71.5*,109.5*
CCc1cc(C(=O)c2ccc(C)cc2)c(NC(=O)CCl)s1,-1.0,6.2,-0.2,22.2,108.0*,113.7*
COCCN=c1scc(-c2cccs2)n1/N=C/c1ccc(O)c(O)c1O,1.4,7.9,-0.3,20.1,346.9*,103.5*
CN1CCN(c2ncnc3c2ncn3[C@H]2CN(C)C[C@@H](CO)O2)CC1,-2.5,x,x,2.3,x,x
Cc1cc(NC(=O)CCCSc2nc(-c3ccco3)cc(C(F)(F)F)n2)no1,1.1,2.0,0.8,8.0,-1.9,x
CC(=O)Nc1ccc(-c2ccnc3c2CC(C(=O)Nc2cccc(C(C)=O)c2)O3)cc1 (centres undefined),1.0,x,x,3.7,x,x
CCOC(=O)c1ccc(NC(=O)c2ncn3c2C(=O)N[C@H](C)C3)cc1,1.5,x,x,11.3,x,x
CCOC(COC(=O)c1ccccc1C(=O)O)c1ccccc1 (centres undefined),0.8,x,x,0.0,x,x
Cc1cc(C)nc(S/C=C/C(=O)c2ccccc2F)n1,-1.9,0.1,1.2,-8.6,73.2*,8.0
COc1ccc(C(NC(=O)C2CCN(CCOc3ccc(F)cc3)CC2)c2cccs2)cc1 (centres undefined),-1.9,x,x,3.9,x,x
CCc1cc(C(=O)c2ccc(OC)cc2)c(NC(=O)CCC(=O)O)s1,0.1,-2.4,-0.6,18.6,-0.7,x
C/C(=N\OCc1ccc(C#N)cc1)c1ccc(S(=O)(=O)N(C)C)cc1,-1.3,3.9,1.2,8.5,40.9*,5.9
CC1ON=C(c2ccccn2)N(Cc2ccc3c(c2)OCO3)C1=O (centres undefined),0.3,x,x,9.9,x,x
CC12CCC(O)CC1=CCC1C2CCC2(C)C3=NN=CC3CC12 (centres undefined),0.3,x,x,9.8,x,x
Cn1nnnc1Sc1ncnc2scc(-c3ccc([N+](=O)[O-])cc3)c12,-1.1,-4.3,u,-14.4,92.6*,104.7*
COc1cccc(-c2csc(N3CCN(CC(=O)NNC(=O)c4ccco4)CC3)n2)c1,-4.2,5.2,-0.2,5.7,0.8,x
CC(C)CSCC1OC(n2cnc3c(N)nccc32)C(O)C1O (centres undefined),-0.4,x,x,8.9,x,x
C[C@@H]1CN([C@H](C)CO)C(=O)c2cc(NC(=O)Nc3ccc(C(F)(F)F)cc3)ccc2O[C@H]1CN(C)Cc1ccc(Cl)c(Cl)c1,-1.2,18.9,x,6.3,183.8*,60.4*

# Source: PubChem BioAssay (several laboratories)
